Rows were chosen to be rich in hits. Some 1.5% of all compounds tested hit in one or more screens of this group.
Jurkat NFkB inh – lowers PMA/ionomycin-induced NF-kB signal in Jurkat cells | PMA/ionomycin-induced NF-kB luciferase reporter, luminescence | inhibition, % at 4 µM | 330,000 tested, 0.53% active | AID 435003; in the data active = inhibition above about 50%
697 NFkB inh – inhibitors of the PMA/ionomycin-induced NF-kB reporter in 697 B cells | 697 B-cell NF-kB luciferase reporter, 16 h | inhibition, % at 4 µM | 330,000 tested, 0.33% active; in the data active = inhibition above about 35%
NR2E3 ag-1 – activates human photoreceptor nuclear receptor NR2E3; Q9Y5X4; GST-NR2E3/biotin-RetCOR TR-FRET, 1536-well; inhibition of corepressor binding, % at 4.78 µM; 320,000 tested, 0.12% active;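 active = percent inhibition above the cutoff of mean plus 3 SD of all tested compounds, set per screening campaign, cut at about 20% in these data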;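 also: 0% = DMSO wells and 100% = biotin wells as full block of FRET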
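Material: NR2E3–RetCOR corepressor complex | Quantity: 1.35 nM GST-tagged NR2E3 final | Schedule: 5 h at 4 °C | Replication: Singlicate compound wells | Reagent: RetCOR corepressor, biotinylated, 7 nM | Controls: Biotin wells as high control, 0.6% DMSO wells as low control | Signal: TR-FRET, Eu(K)-anti-GST donor, streptavidin-D2 acceptor, ex 340, em 617/671 nm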
NR2E3 ag-2 – human photoreceptor-specific nuclear receptor agonism; Q9Y5X4; CHO-S Gal4-NCOR/VP16-NR2E3 two-hybrid, luciferase; inhibition of corepressor binding, % at 3.98 µM; 360,000 tested, 0.35% active; AID 602229;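 active = inhibition above the mean of all tested compounds plus 3 SD, cut at about 70% in these data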;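 also: 0% = DMSO with NR2E3 transfected cells and 100% = cells lacking NR2E3 construct; higher means lower luciferase signal from less NR2E3 corepressor binding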
GASC-1 inh – blocks human GASC-1 demethylase activity | Q9H3R0 | GST-JMJD2C(1-420) H3K9me3 demethylation, DELFIA europium | inhibition, % at 2.35 µM | 330,000 tested, 0.069% active | AID 2099;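 active = more than half of a compound's replicate wells show inhibition beyond 50%, single wells judged on their own value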;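 also: signal counts dimethyl H3K9 product captured on neutravidin plate; 0% = median of DMSO wells and 100% = 0.3 times that DMSO median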
Target sequence (Q9H3R0 1-420 limits assumed): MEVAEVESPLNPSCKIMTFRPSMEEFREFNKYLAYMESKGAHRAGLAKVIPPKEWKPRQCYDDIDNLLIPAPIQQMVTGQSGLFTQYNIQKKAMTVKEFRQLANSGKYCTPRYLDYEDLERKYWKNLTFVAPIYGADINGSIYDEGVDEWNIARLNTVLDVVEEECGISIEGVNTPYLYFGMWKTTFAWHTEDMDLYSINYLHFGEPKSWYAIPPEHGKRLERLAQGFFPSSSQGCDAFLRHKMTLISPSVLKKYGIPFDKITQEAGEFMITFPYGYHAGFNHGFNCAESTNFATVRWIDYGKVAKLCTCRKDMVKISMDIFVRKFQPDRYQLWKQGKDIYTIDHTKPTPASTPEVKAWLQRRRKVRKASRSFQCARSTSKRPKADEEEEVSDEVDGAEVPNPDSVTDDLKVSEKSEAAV
GalR3 antagonist – human GalR3 antagonism; inhibition, % at 3 µM; AID 651719; O60755; HEK293 GalR3-CNG cAMP membrane potential fluorescence; galR3 body fused to GalR1 C-terminus; 360,000 tested, 0.44% active;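 active = inhibition above the screen-wide average plus 3 SD, cut at about 13% in these data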;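 also: forskolin and galanin both at EC90 stimulate the cells; cAMP rise reported by CNG channel membrane potential dye signal; 0% = forskolin plus galanin with DMSO and 100% = forskolin alone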
Target sequence (O60755 1-299 limits assumed): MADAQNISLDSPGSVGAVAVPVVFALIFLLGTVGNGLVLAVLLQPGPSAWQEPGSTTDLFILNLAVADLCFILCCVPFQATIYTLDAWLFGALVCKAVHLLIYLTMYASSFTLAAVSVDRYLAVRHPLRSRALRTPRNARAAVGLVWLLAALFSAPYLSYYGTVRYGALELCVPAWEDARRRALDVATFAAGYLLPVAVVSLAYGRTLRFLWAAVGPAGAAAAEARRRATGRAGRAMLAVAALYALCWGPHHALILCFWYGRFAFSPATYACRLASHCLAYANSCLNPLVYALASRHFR
GalR3 antag conf – GalR3 (human) antagonism, confirmation; shares compounds with GalR3 antagonist; HEK293 GalR3 CNG cAMP biosensor, membrane potential fluorescence; galR3 fused to GalR1 carboxy tail; challenged with forskolin and galanin at EC90; inhibition, % at 3 µM; AID 652245; 1,600 tested, 59% active;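 active = inhibition above the primary screen's cutoff, the mean inhibition of all screened compounds plus 3 SD, cut at about 13% in these data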;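 also: 0% = forskolin plus galanin and 100% = forskolin alone with DMSO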
CNG parental – parental cell agonism counter-screen for GalR3 antagonists; shares compounds with GalR3 antagonist; HEK293-CNG parental cells, cAMP membrane potential fluorescence; normalised: DMSO wells 0%, forskolin wells 100%; activation, % at 3 µM; 1,600 tested, 10% active; in the data active = activation above about 1.3%
Numbers without * were called inactive.

`COc1c(OC(C)=O)ccc(/C=N\NC(=O)c2ccc(Br)cc2)c1[N+](=O)[O-]` gave Jurkat NFkB inh 9.6, 697 NFkB inh 10.0, NR2E3 ag-1 2.8, NR2E3 ag-2 -53.9, GASC-1 inh 11.6 and GalR3 antagonist -6.8.
Screening CCOc1ccc(Br)cc1S(=O)(=O)N1CCC(C(N)=O)CC1 returned Jurkat NFkB inh 5.9, 697 NFkB inh 3.5, NR2E3 ag-1 1.1, NR2E3 ag-2 -0.4, GASC-1 inh 7.1, GalR3 antagonist 17.7*, GalR3 antag conf -2.1 and CNG parental 0.3.
For N#C/C(=C\c1cc2c(cc1Br)OCO2)c1ccc(C(=O)O)cc1 the results were Jurkat NFkB inh -13.5, 697 NFkB inh -2.3, NR2E3 ag-1 2.2, NR2E3 ag-2 10.5, GASC-1 inh -10.5, GalR3 antagonist 17.2*, GalR3 antag conf 0.7 and CNG parental 1.2*.
`CS(=O)(=O)c1nc(-c2ccc(F)cc2)cc(C(F)(F)F)n1` gave NR2E3 ag-2 6.7, GASC-1 inh -1.0, GalR3 antagonist 25.7*, GalR3 antag conf 24.9* and CNG parental 0.8.
CCC(=O)N1CCCC(C(=O)NS(=O)(=O)c2cc(C)c(Cl)cc2C)CC1 (configuration not stated) was read as NR2E3 ag-2 -23.1 and GalR3 antagonist -6.1.
`Cc1cc(NC(=O)COC(=O)C(Cc2ccccc2)NC(=O)c2ccco2)no1` (configuration not stated) gave Jurkat NFkB inh -7.3, 697 NFkB inh -1.7, NR2E3 ag-1 1.3, NR2E3 ag-2 8.2, GASC-1 inh 4.8, GalR3 antagonist 13.0*, GalR3 antag conf 14.2* and CNG parental 0.0.
`CCOC(=O)c1ccc(Nc2nc(=O)c3cccnc3s2)cc1` gave Jurkat NFkB inh -118.3, 697 NFkB inh -133.1, NR2E3 ag-1 5.5, NR2E3 ag-2 -45.3, GASC-1 inh -3.6 and GalR3 antagonist -6.5.
For COc1cc2c(cc1OC)C(c1ccc3c(c1)OCO3)C1=C(CC(C)(C)CC1=O)N2 (configuration not stated) the results were Jurkat NFkB inh -18.5, 697 NFkB inh 21.2, NR2E3 ag-1 2.9, NR2E3 ag-2 -0.5, GASC-1 inh 13.0, GalR3 antagonist 13.4*, GalR3 antag conf 29.3* and CNG parental 1.0.
For C=CCNc1nc2cc(-c3cccc(Cl)c3)sc2c(=O)n1C the results were NR2E3 ag-2 -98.6 and GalR3 antagonist -5.7.
Cc1onc(-c2ccccc2Cl)c1C(=O)N1CCN(C=O)CC1 was read as Jurkat NFkB inh -5.0, 697 NFkB inh -6.8, NR2E3 ag-1 0.4, NR2E3 ag-2 -15.4, GASC-1 inh -22.5 and GalR3 antagonist -0.2.
`COc1ccc(/C=N/NC(=O)c2cccc(NC(C)=O)c2)c(OC)c1` gave Jurkat NFkB inh -9.8, 697 NFkB inh 11.1, NR2E3 ag-1 -1.2, NR2E3 ag-2 14.8, GASC-1 inh -5.7 and GalR3 antagonist -1.0.
For CCOCCCNC(=O)CS(=O)(=O)Cc1nc(-c2cccc(OC)c2)oc1C the results were Jurkat NFkB inh -4.2, 697 NFkB inh 9.7, NR2E3 ag-1 2.8, NR2E3 ag-2 13.7, GASC-1 inh -3.0 and GalR3 antagonist -4.2.
Screening Cc1ccc(N(CC(=O)NC(C)C)C(=O)CCC(=O)Nc2nccs2)cc1C returned Jurkat NFkB inh 0.1, 697 NFkB inh 18.0, NR2E3 ag-1 0.6, NR2E3 ag-2 4.8, GASC-1 inh -4.4 and GalR3 antagonist -1.4.
`COc1cc(OC)c(OC)cc1CNCCNC(=O)c1nonc1N` gave Jurkat NFkB inh -4.6, 697 NFkB inh -18.3, NR2E3 ag-1 -1.7, NR2E3 ag-2 -5.3, GASC-1 inh -5.1 and GalR3 antagonist -4.5.
`CCCCc1ncc(CN2CCC(n3nccc3NC(=O)c3ccccc3Cl)CC2)[nH]1` gave Jurkat NFkB inh -4.4, 697 NFkB inh -5.8, NR2E3 ag-1 4.6, NR2E3 ag-2 -19.3, GASC-1 inh -1.6 and GalR3 antagonist -1.8.
Screening C=CCN=C1NC(c2cccc(Cl)c2)C(C(=O)OC)=C(C)N1Cc1cccc(C(F)(F)F)c1 (configuration not stated) returned GalR3 antagonist -2.3.
Screening O=C(Nc1ccncc1)c1ccc(-c2ccccc2)cc1 returned Jurkat NFkB inh 35.2, 697 NFkB inh -0.6, NR2E3 ag-1 -0.3, NR2E3 ag-2 -1.9, GASC-1 inh -2.6, GalR3 antag conf 56.3* and CNG parental -0.5.
For Cc1ccc(C(=O)NC2CCc3ccccc3C2=O)cc1 (configuration not stated) the results were Jurkat NFkB inh -107.1, 697 NFkB inh -103.7, NR2E3 ag-1 1.8, NR2E3 ag-2 -68.8, GASC-1 inh -11.0 and GalR3 antagonist -5.2.
For CC(NC(=O)C1CCCN(C(=O)c2ccc(Cl)cc2)C1)c1cccc(C(F)(F)F)c1 (configuration not stated) the results were Jurkat NFkB inh 11.8, 697 NFkB inh 12.2, NR2E3 ag-1 -1.8, NR2E3 ag-2 22.3, GASC-1 inh 7.5 and GalR3 antagonist -4.8.
For COc1cc(CCCN2C(=O)C(=O)NC[C@@H]2Cc2ccc(O)cc2)cc(OC)c1OC the results were Jurkat NFkB inh -7.1, 697 NFkB inh 9.7, NR2E3 ag-1 6.3, NR2E3 ag-2 -9.3, GASC-1 inh 3.4, GalR3 antagonist 15.9*, GalR3 antag conf 2.6 and CNG parental 0.6.
Cc1cc(NC(=O)NC(=O)c2ccccc2NC(=O)C(C)N)ccc1Oc1ncc(Br)cn1 (configuration not stated) was read as NR2E3 ag-2 4.5 and GalR3 antagonist -7.1.
Screening O=Cc1ccc(OCc2cccc(C(F)(F)F)c2)cc1O returned Jurkat NFkB inh -3.1, 697 NFkB inh 10.7, NR2E3 ag-1 0.5, NR2E3 ag-2 -13.6, GASC-1 inh 10.7 and GalR3 antagonist -3.2.
Screening Cc1cnc(C=O)c2cccc([N+](=O)[O-])c12 returned NR2E3 ag-2 -17.6, GalR3 antagonist 33.5*, GalR3 antag conf 14.5* and CNG parental 0.1.
For CC1(CSc2ccccc2)CC(=O)N1 (configuration not stated) the results were NR2E3 ag-2 -5.3, GalR3 antagonist 20.9*, GalR3 antag conf 28.6* and CNG parental 0.1.

Screening data as filed in PubChem BioAssay.
